Results as given in ChEMBL document CHEMBL3351672, “Saccharin derivatives as inhibitors of interferon-mediated inflammation” (J Med Chem, 2014).
Active and inactive are the calls of the source. No cut-off for these calls is given here.

Assays:
RAW264.7 [1] = assay: Antiinflammatory activity in mouse RAW264.7 cells assessed as inhibition of LPS-induced nitric oxide production; assay type: functional, cell-based
Procedure, shortened: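 RAW 264.7 cells stimulated with 20 ng/mL LPS plus a range of compound concentrations; nitric oxide output measured. Data normalized so LPS + solvent = 100% and untreated cells = 0% activation; IC50 fitted from dose–response, points averaged over nine replicates (SD).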

RAW264.7 [2] = assay: Cytotoxicity against mouse RAW264.7 cells assessed as cell viability by WST1 assay; assay type: cell-based; conditions: read-out: LC50 (the source's name) (converted)
Procedure, shortened: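 RAW 264.7 mouse macrophages were stimulated with 20 ng/mL LPS and given a range of compound concentrations, alongside the nitric oxide inhibition assay. Cell viability was measured at each tested concentration. LC50 was taken as the concentration giving 50% cell viability.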

RAW264.7 [3] = assay: Inhibition of IFNgamma-induced iNOS mRNA expression in mouse RAW264.7 cells at 1 to 50 uM after 16 hrs by RT-PCR analysis; assay type: functional
[4] = target: T1, Nuclear factor NF-kappa-B complex (Homo sapiens) (UniProt Q00653+P19838+Q04206); assay: Inhibition of LPS-induced NFkappaB activation in human HEK293T cells at 0.5 to 1 uM after 18 to 24 hrs by secreted embryonic alkaline phosphatase reporter gene assay; assay type: cell-based; conditions: HEK-293T
Procedure, shortened: (§1)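 NF-κB activation monitored by secreted embryonic alkaline phosphatase reporter in HEK 293T cells stimulated via TLR4 or TLR3; compound tested at concentrations […].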

RAW264.7 [5] = assay: Antiinflammatory activity in mouse RAW264.7 cells assessed as inhibition of pam2CSK4-induced nitric oxide production; assay type: functional, cell-based
Procedure, shortened: (§2)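 RAW 264.7 cells stimulated with Pam2CSK4 (TLR2/6 ligand) or Poly I:C (TLR3 ligand) with varying compound concentrations; NO production read out. Normalized to agonist + solvent (100%) versus untreated (0%); IC50 from dose–response curves, nine replicates averaged, SD shown.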

RAW264.7 [6] = assay: Cytotoxicity against mouse RAW264.7 cells assessed as cell viability up to 100 uM by WST1 assay; assay type: cell-based
Procedure, shortened: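 Cell viability assay run on the compound-treated RAW 264.7 cultures at each tested concentration; LC50 taken as concentration giving 50% viability.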

RAW264.7 [7] = assay: Antiinflammatory activity in mouse RAW264.7 cells assessed as inhibition of poly I:C-induced nitric oxide production; assay type: functional, cell-based; procedure, shortened: as §2
RAW264.7 [8] = assay: Inhibition of LPS-induced iNOS mRNA expression in mouse RAW264.7 cells after 20 hrs by RT-PCR analysis; assay type: functional, cell-based
Procedure, shortened: (§3)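 RAW 264.7 cells incubated 20 h with 20 ng/mL LPS and varying compound concentrations; iNOS mRNA quantified by real-time PCR, ligand-induced cells set to fold change 1. Three biological replicates, each in technical duplicate; SD reported.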

RAW264.7 [9] = assay: Inhibition of LPS-induced iNOS protein expression in mouse RAW264.7 cells after 20 hrs by Western blot analysis; assay type: functional, cell-based
Procedure, shortened: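 RAW 264.7 cells treated with LPS and varying compound concentrations; iNOS protein detected by Western blot using a pan-NOS antibody.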

[10] = target: T1, Nuclear factor NF-kappa-B complex (Homo sapiens); assay: Inhibition of poly I:C-induced NFkappaB activation in human HEK293T cells at 0.5 to 1 uM after 18 to 24 hrs by secreted embryonic alkaline phosphatase reporter gene assay; assay type: cell-based; conditions: HEK-293T; procedure, shortened: as §1
[11] = target: T1, Nuclear factor NF-kappa-B complex (Homo sapiens); assay: Inhibition of TNFalpha-induced NFkappaB activation in human HEK293T cells at 0.5 to 1 uM after 18 to 24 hrs by secreted embryonic alkaline phosphatase reporter gene assay; assay type: cell-based; conditions: HEK-293T
RAW264.7 [12] = assay: Inhibition of TNFalpha production in mouse RAW264.7 cells at 0.5 to 1 uM by ELISA; assay type: functional, cell-based
Procedure, shortened: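 TNF-α cytokine levels from compound-treated RAW 264.7 cells measured by commercial ELISA.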

[13] = Inhibition of JAK/STAT signaling pathway in LPS-induced mouse RAW264.7 cells assessed as inhibition of IFNgamma-induced nitric oxide production; assay type: cell-based
Procedure, shortened: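 JAK/STAT1 signalling activated in RAW 264.7 cells with 5 ng/mL IFN-γ alongside varying compound concentrations; NO production measured. Values normalized with ligand + solvent as 100% and untreated cells as 0%; IC50 derived from dose–response.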

[14] = Inhibition of JAK/STAT signaling pathway in LPS-induced mouse RAW264.7 cells assessed as change in NOS2 mRNA expression by RT-PCR analysis relative to control; assay type: cell-based
[15] = Inhibition of JAK/STAT signaling pathway in LPS-induced mouse RAW264.7 cells assessed as change in Cebpb mRNA expression by RT-PCR analysis relative to control; assay type: cell-based
[16] = Inhibition of JAK/STAT signaling pathway in LPS-induced mouse RAW264.7 cells assessed as change in Gtp1 mRNA expression by RT-PCR analysis relative to control; assay type: cell-based
RAW264.7 [17] = assay: Inhibition of LPS-induced iNOS mRNA expression in mouse RAW264.7 cells at 10 to 100 uM after 20 hrs by RT-PCR analysis; assay type: functional; procedure, shortened: as §3
[18] = system: RAW 264.7 cells (Mus musculus); assay: Antiinflammatory activity in mouse RAW264.7 cells assessed as inhibition of LPS-induced nitric oxide production

T1 sequence (P19838 whole entry, looked up): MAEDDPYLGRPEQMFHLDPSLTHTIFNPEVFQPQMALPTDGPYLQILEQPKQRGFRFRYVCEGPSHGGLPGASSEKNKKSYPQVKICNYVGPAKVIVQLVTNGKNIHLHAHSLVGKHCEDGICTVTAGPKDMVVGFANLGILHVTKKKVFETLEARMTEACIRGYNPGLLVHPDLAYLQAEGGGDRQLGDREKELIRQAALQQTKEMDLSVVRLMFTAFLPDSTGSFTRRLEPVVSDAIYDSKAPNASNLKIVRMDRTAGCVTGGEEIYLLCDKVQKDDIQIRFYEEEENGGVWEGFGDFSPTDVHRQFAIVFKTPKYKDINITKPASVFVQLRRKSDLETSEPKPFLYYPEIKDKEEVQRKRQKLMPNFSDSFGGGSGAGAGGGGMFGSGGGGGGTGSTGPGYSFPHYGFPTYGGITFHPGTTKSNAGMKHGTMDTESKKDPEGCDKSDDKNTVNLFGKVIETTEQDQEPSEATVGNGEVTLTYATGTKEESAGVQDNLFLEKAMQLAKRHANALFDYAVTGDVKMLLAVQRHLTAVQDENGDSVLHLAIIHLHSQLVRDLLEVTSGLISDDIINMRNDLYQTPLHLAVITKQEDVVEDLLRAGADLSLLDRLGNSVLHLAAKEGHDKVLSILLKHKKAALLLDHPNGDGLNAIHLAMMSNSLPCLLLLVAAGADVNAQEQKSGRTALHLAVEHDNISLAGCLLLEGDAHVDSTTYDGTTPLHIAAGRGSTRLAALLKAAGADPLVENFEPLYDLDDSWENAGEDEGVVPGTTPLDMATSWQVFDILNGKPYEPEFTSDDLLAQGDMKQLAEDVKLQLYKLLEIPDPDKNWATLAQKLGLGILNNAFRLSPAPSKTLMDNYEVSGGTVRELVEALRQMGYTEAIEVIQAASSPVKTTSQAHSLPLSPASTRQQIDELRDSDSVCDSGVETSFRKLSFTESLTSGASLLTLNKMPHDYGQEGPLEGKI
T1 sequence (Q00653 whole entry, looked up): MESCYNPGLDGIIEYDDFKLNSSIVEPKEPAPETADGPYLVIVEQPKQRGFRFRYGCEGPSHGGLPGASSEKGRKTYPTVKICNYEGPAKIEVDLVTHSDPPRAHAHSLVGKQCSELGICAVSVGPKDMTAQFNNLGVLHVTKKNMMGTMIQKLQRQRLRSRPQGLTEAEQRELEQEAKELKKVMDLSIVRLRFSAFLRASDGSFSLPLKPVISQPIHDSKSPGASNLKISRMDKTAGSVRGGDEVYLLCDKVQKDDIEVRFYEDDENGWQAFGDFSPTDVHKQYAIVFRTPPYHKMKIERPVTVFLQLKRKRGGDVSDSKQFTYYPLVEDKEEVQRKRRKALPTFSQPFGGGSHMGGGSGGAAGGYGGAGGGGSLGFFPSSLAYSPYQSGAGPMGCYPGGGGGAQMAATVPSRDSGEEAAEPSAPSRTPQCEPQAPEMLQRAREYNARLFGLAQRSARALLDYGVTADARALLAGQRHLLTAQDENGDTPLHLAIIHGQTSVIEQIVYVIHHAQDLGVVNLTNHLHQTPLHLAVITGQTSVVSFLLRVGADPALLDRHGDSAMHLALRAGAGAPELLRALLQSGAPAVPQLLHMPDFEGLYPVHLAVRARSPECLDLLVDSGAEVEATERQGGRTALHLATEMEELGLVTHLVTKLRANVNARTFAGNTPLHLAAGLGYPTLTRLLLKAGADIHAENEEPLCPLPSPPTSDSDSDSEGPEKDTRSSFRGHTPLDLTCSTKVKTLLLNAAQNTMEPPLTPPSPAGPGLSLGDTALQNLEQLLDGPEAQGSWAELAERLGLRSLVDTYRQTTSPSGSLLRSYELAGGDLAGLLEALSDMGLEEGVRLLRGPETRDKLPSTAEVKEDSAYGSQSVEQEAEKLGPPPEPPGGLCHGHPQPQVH
T1 sequence (Q04206 whole entry, looked up): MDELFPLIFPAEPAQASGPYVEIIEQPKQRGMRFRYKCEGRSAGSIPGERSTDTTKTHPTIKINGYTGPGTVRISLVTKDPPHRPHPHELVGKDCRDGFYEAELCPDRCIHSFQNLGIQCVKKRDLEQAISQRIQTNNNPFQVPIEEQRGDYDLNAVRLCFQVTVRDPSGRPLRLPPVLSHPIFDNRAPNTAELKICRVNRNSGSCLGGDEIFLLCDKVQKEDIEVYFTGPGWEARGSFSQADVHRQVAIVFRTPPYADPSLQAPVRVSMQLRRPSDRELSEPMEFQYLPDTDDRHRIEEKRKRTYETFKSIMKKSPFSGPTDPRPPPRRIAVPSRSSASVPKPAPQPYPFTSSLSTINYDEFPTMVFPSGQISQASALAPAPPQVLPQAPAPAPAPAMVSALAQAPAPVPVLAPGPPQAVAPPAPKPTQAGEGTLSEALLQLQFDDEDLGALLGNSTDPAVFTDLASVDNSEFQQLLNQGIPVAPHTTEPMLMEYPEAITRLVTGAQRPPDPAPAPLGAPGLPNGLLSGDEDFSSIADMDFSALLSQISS

Row | Structure (SMILES) | IC50 (RAW264.7 [1]) [µM] | CC50 (RAW264.7 [2]) [µM] | also measured
1 | O=C(NCc1ccco1)c1ccc(Cn2c(=O)c3ccccc3[s+]2[O-])cc1 (centres undefined) | 23.3 | > 100 | –
2 | CC1=C(c2ccc3ccccc3c2)S(=O)(=O)N(Cc2ccc(C(=O)N3CCCCC3)cc2)C1=O | 9.61 | 47.9 | –
3 | CC(C)(C)OC(=O)c1ccc(CN2C(=O)c3ccccc3S2(=O)=O)cc1 | 10.6 | > 100 | –
4 | O=C(c1ccc(CN2Cc3ccccc3C2=O)cc1)N1CCCCC1 | 21.9 | > 100 | –
5 | CC(C)(C)OC(=O)N(Cc1ccco1)C(=O)c1ccc(Cn2sc3ccccc3c2=O)cc1 | 68 | > 100 | inhibition (INH) (RAW264.7 [3]): 50%
6 | CC1=C(c2ccc(C)c(C)c2)S(=O)(=O)N(Cc2ccc(C(=O)N3CCCCC3)cc2)C1=O | 16.5 | > 100 | –
7 | CC1=C(c2cc[n+]([O-])cc2)S(=O)(=O)N(Cc2ccc(C(=O)N3CCCCC3)cc2)C1=O | 79.4 | > 100 | –
8 | O=C(NCc1ccco1)c1ccc(Cn2oc3ccccc3c2=O)cc1 | 49.3 | > 100 | –
9 | CC(C)(C)OC(=O)N(Cc1ccco1)C(=O)c1ccc(Cn2oc3ccccc3c2=O)cc1 | 6.69 | > 100 | –
10 | O=C(O)c1ccc(CN2C(=O)c3ccccc3S2(=O)=O)cc1 | 74.7 | > 100 | –
11 | CNC(=O)c1ccc(CN2C(=O)c3ccccc3S2(=O)=O)cc1 | 37.7 | > 100 | –
12 | O=C(NCCc1ccco1)c1ccc(CN2C(=O)c3ccccc3S2(=O)=O)cc1 | 76.6 | > 100 | –
13 | COC(=O)N(Cc1ccco1)C(=O)c1ccc(CN2C(=O)c3ccccc3S2(=O)=O)cc1 | 76 | > 100 | –
14 | O=C(NCc1ccco1)c1ccc(CN2Cc3ccccc3S2(=O)=O)cc1 | 68.4 | > 100 | –
15 | CC(C)(C)OC(=O)N(CCc1ccco1)C(=O)c1ccc(CN2C(=O)c3ccccc3S2(=O)=O)cc1 | 48.6 | > 100 | –
16 | CC(C)(C)OC(=O)N(Cc1ccco1)C(=O)c1ccc(Cn2c(=O)c3ccccc3[s+]2[O-])cc1 (centres undefined) | 68 | 87.3 | –
17 | O=C(NCc1ccco1)c1ccc(CN2C(=O)c3ccccc3C2=O)cc1 | 56 | > 100 | –
18 | O=C(c1ccc(Cn2sc3ccccc3c2=O)cc1)N1CCCCC1 | 5.38 | 70.3 | –

Row | Structure (SMILES) | IC50 (RAW264.7 [1]) [µM] | CC50 (RAW264.7 [2]) [µM] | also measured
19 | CC(=O)N(Cc1ccco1)C(=O)c1ccc(CN2C(=O)c3ccccc3S2(=O)=O)cc1 | 42.6 | > 100 | –
20 | CC(C)(C)OC(=O)N(Cc1ccco1)C(=O)c1ccc(CN2C(=O)c3ccccc3C2=O)cc1 | 3.45 | > 100 | –
21 | CC(C)(C)OC(=O)N(Cc1ccco1)C(=O)c1ccc(CN2Cc3ccccc3C2=O)cc1 | 51.8 | 95.2 | –
22 | O=C(c1ccc(CN2Cc3ccccc3S2(=O)=O)cc1)N1CCCCC1 | 44.3 | > 100 | –
23 | CC(C)(C)OC(=O)N(C(=O)OC(C)(C)C)C(=O)c1ccc(CN2C(=O)c3ccccc3S2(=O)=O)cc1 | 33.4 | > 100 | –
24 | NC(=O)c1ccc(CN2C(=O)c3ccccc3S2(=O)=O)cc1 | 50.6 | > 100 | inhibition (INH) (RAW264.7 [3]): 50%
25 | O=C(c1ccc(Cn2oc3ccccc3c2=O)cc1)N1CCCCC1 | 16.8 | 66.2 | –
26 | O=C(c1ccc(CN2C(=O)c3ccccc3S2(=O)=O)cc1)N1CCCCC1 | 50.6 | 69.2 | –
27 | CN(Cc1ccco1)C(=O)c1ccc(CN2C(=O)c3ccccc3S2(=O)=O)cc1 | 79.6 | > 100 | –
28 | CC(C)(C)OC(=O)N(Cc1ccco1)C(=O)c1ccc(CN2Cc3ccccc3S2(=O)=O)cc1 | 10.6 | > 100 | –
29 | CC(C)(C)OC(=O)NC(=O)c1ccc(CN2C(=O)c3ccccc3S2(=O)=O)cc1 | 64.7 | > 100 | –
30 | O=C(c1ccc(Cn2c(=O)c3ccccc3[s+]2[O-])cc1)N1CCCCC1 (centres undefined) | 49 | > 100 | –
31 | CC(C)(C)OC(=O)N(Cc1ccco1)C(=O)c1ccc(CN2C(=O)c3ccccc3S2(=O)=O)cc1 | 2.61 | > 100 | inhibition [4]: inactive; inhibition (RAW264.7 [1]): Dose-dependent effect; IC50 (RAW264.7 [5]): 1.69 µM; inhibition (RAW264.7 [5]): Dose-dependent effect; Activity (RAW264.7 [6]): Non-toxic; IC50 (RAW264.7 [7]): 10.9 µM; inhibition (RAW264.7 [7]): Dose-dependent effect; inhibition (RAW264.7 [8]): Dose-dependent effect; inhibition (RAW264.7 [9]): Dose-dependent effect; inhibition (INH) (RAW264.7 [3]): >70%; inhibition [10]: inactive; inhibition [11]: inactive; inhibition (RAW264.7 [12]): inactive; IC50 [13]: 7.88 µM; inhibition [13]: Dose-dependent effect; Activity [14]: Active; Activity [15]: Active; Activity [16]: Active; inhibition (INH) (RAW264.7 [17]): <=67%; IC50 [18]: 9.61 µM
32 | O=C(NCc1ccco1)c1ccc(CN2C(=O)c3ccccc3S2(=O)=O)cc1 | 24.3 | > 100 | –
33 | O=C(NCc1ccco1)c1ccc(Cn2sc3ccccc3c2=O)cc1 | 19.8 | > 100 | –
34 | O=C(c1ccc(CN2C(=O)c3ccccc3C2=O)cc1)N1CCCCC1 | > 100 | > 100 | –
35 | CN(C(=O)OC(C)(C)C)C(=O)c1ccc(CN2C(=O)c3ccccc3S2(=O)=O)cc1 | 42 | > 100 | –
36 | O=C(NCc1ccco1)c1ccc(CN2Cc3ccccc3C2=O)cc1 | 49.7 | > 100 | –
